Here are results for 2 molecules from paper PMC4288442 (Biochemical and biophysical research communications, 2013).

The target of this test is wild type (NL4-3) HIV-1 protease (Human immunodeficiency virus type 1 group M subtype B, UniProt P12497). Nature of the test: FRET-based enzyme inhibition assay, wild type. The format is biochemical. In a few lines:
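Commercial wild-type NL4-3 HIV-1 protease, supplied at 0.3 mg/ml, assayed by FRET with a fluorogenic HIV-1 substrate. Peptide test compounds carry a reduced (-CH2-NH-) bond in place of the labile peptide bond so the protease cannot cleave them. IC50 is the average of three independent experiments, with SD.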

Non-standard residues stand in square brackets, D forms with d. Residues, ends and D or L forms follow the SMILES beside them. Nle = CCCC[C@H](N)C(=O)O

As to `CC(C)C[C@H](NC(=O)[C@@H](NC(=O)[C@@H](N)CCCNC(=N)N)C(C)C)C(=O)O` [Compound 7b, Arg-Val-Leu] (H-Arg-Val-Leu-OH), the half-maximal inhibitory concentration (IC50) (commonly the midpoint of a concentration-inhibition curve) is greater than 1000 nM.

In turn, `CCCC[C@H](NC(=O)[C@H](C)NC(=O)[C@H](CCC(=O)O)NC(=O)[C@@H](N)Cc1ccccc1)C(=O)O` [Compound 7a, Phe-Glu-Ala-Nle] (H-FEA[Nle]-OH) returned an IC50 greater than 1000 nM.
